Assay results collected from several papers.
Protocols differ between the studies behind these lines.
Cell line: CCRF-CEM
Effect on: cell growth or viability

COc1ccc(C(=O)c2cc3c(-c4ccccc4)c(OC)ccc3o2)cc1
IC50 (72 h): 1.5 µM

CCOC(=O)c1cc(CCc2ccccc2OC)sc1N
IC50 (48 h): 20 µM

O=C(CN1C(=O)SC(=Cc2ccccc2)C1=O)Nc1ccc(Cl)cc1C(F)(F)F
IC50 (MTT; 48 h): 47.5 µM

COc1ccc2oc(C(=O)c3ccccc3)cc2c1-c1ccccc1
IC50 (72 h): > 50 µM

CC[C@]1(O)C[C@H]2CN(CCc3c([nH]c4ccccc34)[C@@](C(=O)OC)(c3cc4c(cc3OC)N(C=O)[C@H]3[C@@](O)(C(=O)OC)[C@H](OC(C)=O)[C@]5(CC)C=CCN6CC[C@]43[C@@H]65)C2)C1
IC50 (fluorescence; 72 h): 0.0104 µM

COC(=O)c1cc(-c2cc(OC)ccc2OC)sc1N
IC50 (48 h): 30 µM

O=C(CN1C(=O)SC(=Cc2ccc(F)cc2)C1=O)Nc1ccc(Cl)cc1C(F)(F)F
IC50 (MTT; 48 h): 38 µM

COc1ccccc1C(=O)c1cc2c(-c3ccccc3)c(OC)ccc2o1
IC50 (72 h): > 50 µM

O=C1C(=Cc2ccccc2)CN(C(=O)CCC(=O)N2CC(=Cc3ccccc3)C(=O)C(=Cc3ccccc3)C2)CC1=Cc1ccccc1
IC50 (72 h): 1.21 µM

Cc1ccc(C=C2SC(=O)N(CC(=O)Nc3ccc(Cl)cc3C(F)(F)F)C2=O)cc1
IC50 (MTT; 48 h): 31.8 µM

COc1ccc(OC)c(-c2cc(C#N)c(N)s2)c1
IC50 (48 h): 12 µM

O=C1C(=Cc2ccccc2)CN(C(=O)C(=O)N2CC(=Cc3ccccc3)C(=O)C(=Cc3ccccc3)C2)CC1=Cc1ccccc1
IC50 (72 h): 0.75 µM

N#Cc1cc(CCc2ccccc2)sc1N
IC50 (48 h): 32 µM

O=C1C(=Cc2ccccc2)CN(C(=O)CCCCCCC(=O)N2CC(=Cc3ccccc3)C(=O)C(=Cc3ccccc3)C2)CC1=Cc1ccccc1
IC50 (72 h): 2.28 µM

COc1cccc(C(=O)c2cc3c(-c4ccccc4)c(O)ccc3o2)c1
IC50 (72 h): 35 µM

CC(=O)O[C@H]1C(=O)[C@@]2(C)[C@H]([C@H](OC(=O)c3ccccc3)[C@]3(O)C[C@H](OC(=O)[C@H](O)[C@@H](NC(=O)c4ccccc4)c4ccccc4)C(C)=C1C3(C)C)[C@]1(OC(C)=O)CO[C@@H]1C[C@@H]2O
IC50 (MTT; 48 h): 0.31 µM

CCOC(=O)c1c(N)sc(CCc2cc(OC)ccc2OC)c1C(=O)OCC
IC50 (48 h): 20 µM

COc1ccc(/C=C\c2cc(OC)c(OC)c(OC)c2)cc1O
IC50 (72 h): 0.0018 µM

COc1ccccc1CCc1cc(C#N)c(N)s1
IC50 (48 h): 6.8 µM

O=C1NCCc2[nH]c(-c3ccncc3)cc21
IC50: 2.5 µM

CCc1ccc(CCOc2ccc(CC3SC(=O)NC3=O)cc2)nc1 (stereo not shown)
IC50 (MTT; 48 h): 17.9 µM

COc1ccc(CCc2cc(C#N)c(N)s2)cc1
IC50 (48 h): 7.2 µM
